According to ChEMBL document CHEMBL3585241, “Synthesis and biological evaluation of thiabendazole derivatives as anti-angiogenesis and vascular disrupting agents” (Bioorg Med Chem, 2015):
Calls of active or inactive are those of the source. The calls are words filed in the database; no cut-off is given here.

Assays:
Tubulin (Bos taurus) [1] = target: T1, Tubulin (Bos taurus) (UniProt Q6B856+Q862F3); assay: Inhibition of bovine brain tubulin polymerization at 10 uM measured every 5 secs for 0 to 3 mins , 10 secs for 3 to 5 mins, 30 secs for 5 to 10 mins, 60 secs for 10 to 17 mins by spectrophotometric analysis
HUVEC [2] = assay: Cytotoxicity against HUVEC assessed as inhibition of cell proliferation rate at 10 uM after 72 hrs by MTT assay relative to control; type: functional; settings: Homo sapiens
HUVEC [3] = assay: Cytotoxicity against HUVEC assessed as inhibition of cell proliferation rate at 100 uM after 72 hrs by MTT assay relative to control; type: functional; settings: Homo sapiens
Tubulin (Bos taurus) [4] = target: T1, Tubulin (Bos taurus); assay: Inhibition of bovine brain tubulin polymerization at 5 uM by spectrophotometric analysis; settings: TDE = time-dependent effect
Method in brief: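 MAP-rich bovine brain tubulin (2 mg/mL) in 80 mM PIPES pH 6.9, 2 mM MgCl2, 0.5 mM EGTA, 5% glycerol, with DMSO or compound at 5 µM. Polymerization started with 1 mM GTP at 37 °C. Absorbance at 340 nm followed over 17 min (5 s intervals to 3 min, 10 s to 5 min, 30 s to 10 min, 60 s to 17 min).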

A549 [5] = assay: Inhibition of alpha-tubulin formation in human A549 cells at 50 nM after 24 hrs by TRITC/Hoechst 33258 staining-based immunofluorescence microscopic analysis; type: cell-based
Tubulin (Bos taurus) [6] = target: T1, Tubulin (Bos taurus); assay: Inhibition of bovine brain tubulin polymerization at 3 uM measured every 5 secs for 0 to 3 mins , 10 secs for 3 to 5 mins, 30 secs for 5 to 10 mins, 60 secs for 10 to 17 mins by spectrophotometric analysis
Thoracic aorta = assay: Antiangiogenic activity in Sprague-Dawley rat thoracic aorta ring assessed as inhibition of microvessel outgrowth at 0.33 uM measured on day 6 by inverse microscopic analysis; type: functional, tissue-based
Method in brief: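 Aortas from 6-week Sprague Dawley rats taken under ether anesthesia, rinsed in serum-free M199 and cut into 1-mm rings. Rings embedded in Matrigel and held 1 h at 37 °C. Serum-free M199, with or without 20% FBS, then added with test agents at various concentrations. Sprouting imaged by inverted microscope on day 6.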

HUVEC [7] = assay: Antiangiogenic activity in HUVEC assessed as inhibition of tubular structure formation at 0.033 to 0.33 uM after 8 hrs by microscopic analysis; type: functional, cell-based; settings: Homo sapiens
A549 [8] = assay: Cytotoxicity against human A549 cells assessed as inhibition of cell proliferation rate after 72 hrs by MTT assay; type: functional, cell-based; settings: A549, 72 h
Method in brief: (§1)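 Cells seeded at 3.5 × 10^4 cells/mL and cultured 24 h (37 °C, 5% CO2), then exposed to compounds for 72 h. DMSO at 0.5% final served as the vehicle control. IC50 taken from triplicate experiments, reported as mean.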

HUVEC [9] = assay: Induction of vascular disruption in HUVEC after 16 hrs by inverted microscopic analysis; type: functional, cell-based; settings: Homo sapiens
HUVEC [10] = assay: Cytotoxicity against HUVEC assessed as inhibition of cell proliferation rate after 72 hrs by MTT assay; type: functional, cell-based; settings: Homo sapiens; method in brief: as §1
A549 [11] = assay: Inhibition of alpha-tubulin formation in human A549 cells at 250 uM after 24 hrs by TRITC/Hoechst 33258 staining-based immunofluorescence microscopic analysis; type: cell-based
HCT-116 = assay: Cytotoxicity against human HCT116 cells assessed as inhibition of cell proliferation rate after 72 hrs by MTT assay; type: functional, cell-based; settings: HCT-116, 72 h; method in brief: as §1
HepG2 = assay: Cytotoxicity against human HepG2 cells assessed as inhibition of cell proliferation rate after 72 hrs by MTT assay; type: functional, cell-based; settings: HepG2, 72 h; method in brief: as §1

| Structure (SMILES) | inhibition at 10 µM (HUVEC [2]) [%] | inhibition at 100 µM (HUVEC [3]) [%] | other results |
| --- | --- | --- | --- |
| CC(=O)O[C@H]1C(=O)[C@@]2(C)[C@H]([C@H](OC(=O)c3ccccc3)[C@]3(O)C[C@H](OC(=O)[C@H](O)[C@@H](NC(=O)c4ccccc4)c4ccccc4)C(C)=C1C3(C)C)[C@]1(OC(C)=O)CO[C@@H]1C[C@@H]2O |  |  | inhibition (Tubulin (Bos taurus) [1]): inactive |
| Cc1cc2nc(-c3cscn3)[nH]c2cc1C | 0 | 0 |  |
| c1ccc2cc3[nH]c(-c4cscn4)nc3cc2c1 | 2 | 59 |  |
| O=C(c1ccccc1)c1ccc2[nH]c(-c3cscn3)nc2c1 |  |  | inhibition (Tubulin (Bos taurus) [4]): tde |
| Clc1ccc2[nH]c(-c3cscn3)nc2c1 | 7 | 53 |  |
| CC[C@]1(O)C[C@@H]2CN(CCc3c([nH]c4ccccc34)[C@@](C(=O)OC)(c3cc4c(cc3OC)N(C)[C@H]3[C@@](O)(C(=O)OC)[C@H](OC(C)=O)[C@]5(CC)C=CCN6CC[C@]43[C@@H]65)C2)C1 |  |  | inhibition (A549 [5]): Active |
| COC(=O)Nc1nc2cc(C(=O)c3cccs3)ccc2[nH]1 |  |  | inhibition (Tubulin (Bos taurus) [6]): Active |
| c1cc2[nH]c(-c3cscn3)nc2cn1 | 8 | 0 |  |
| c1ccc(Cn2c(-c3ccccc3)nc3ccccc32)cc1 | 7 | 38 |  |
| CCN(CC)CCNC(=O)c1c(C)[nH]c(/C=C2\C(=O)Nc3ccc(F)cc32)c1C |  |  | inhibition (Thoracic aorta): Active; inhibition (HUVEC [7]): Active |
| Cc1ccc2nc(-c3ccccn3)[nH]c2c1 | 7 | 10 |  |
| O=C(Nc1scnc1-c1nc2ccccc2[nH]1)NC1CC1 |  |  | inhibition (Tubulin (Bos taurus) [4]): tde |
| c1ccc2[nH]cnc2c1 [BENZIMIDAZOLE] | 0 | 11 | IC50 (A549 [8]): > 100 µM; IC50 (HUVEC [9]): > 250 µM; IC50 (HUVEC [10]): > 100 µM; inhibition (A549 [11]): Active; IC50 (HCT-116): > 100 µM; IC50 (HepG2): > 100 µM |
